Experimental data taken from ChEMBL document CHEMBL1125406, “Structure-activity relationships for inhibition of papain by peptide Michael acceptors” (J Med Chem, 1992).

Assays:
[1] = Compound was evaluated for the ratio of apparent inactivation rate constant k2 to apparent binding constant Ki; conditions: read-out: k2 / Ki
Procedure, shortened: (§1)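 Mercurial papain activated with L-cysteine for 45 min at 25 °C in 50 mM phosphate, 1 mM EDTA, pH 6.2. Papain (0.11 μM) was incubated at 25 °C and pH 6.2, in 20% CH3CN, with excess inhibitor. Aliquots taken about every 10 min were diluted 10-fold into buffer containing 2 mM Cbz-Gly-ONp. Residual activity was read at 340 nm, corrected for spontaneous hydrolysis, and analysed by Kitz–Wilson plot.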

[2] = molecular target: T1, Papain (Carica papaya) (UniProt P00784); assay: Compound was evaluated for papain inactivation. [I] is the inhibitor concentration; 1.42-10; format: functional; procedure, shortened: as §1
T1 sequence (whole entry): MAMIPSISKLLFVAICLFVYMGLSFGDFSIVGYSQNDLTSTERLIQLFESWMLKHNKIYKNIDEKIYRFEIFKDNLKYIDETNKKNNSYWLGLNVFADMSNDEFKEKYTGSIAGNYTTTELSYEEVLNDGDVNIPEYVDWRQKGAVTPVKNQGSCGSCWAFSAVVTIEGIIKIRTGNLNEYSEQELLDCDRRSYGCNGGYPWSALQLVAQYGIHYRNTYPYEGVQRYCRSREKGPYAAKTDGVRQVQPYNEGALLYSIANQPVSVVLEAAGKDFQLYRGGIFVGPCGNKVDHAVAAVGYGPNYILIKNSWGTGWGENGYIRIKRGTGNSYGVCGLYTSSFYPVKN

[3] = molecular target: T1, Papain (Carica papaya); assay: Compound was evaluated for papain inactivation. [I] is the inhibitor concentration; 0.07-0.58; format: functional; procedure, shortened: as §1
[4] = molecular target: T1, Papain (Carica papaya); assay: Compound was evaluated for papain inactivation. [I] is the inhibitor concentration; 30-450; format: functional; procedure, shortened: as §1
[5] = molecular target: T1, Papain (Carica papaya); assay: Compound was evaluated for papain inactivation. [I] is the inhibitor concentration; 60-500; format: functional; procedure, shortened: as §1
[6] = molecular target: T1, Papain (Carica papaya); assay: Compound was evaluated for papain inactivation. [I] is the inhibitor concentration; 80-160; format: functional; procedure, shortened: as §1
[7] = molecular target: T1, Papain (Carica papaya); assay: Compound was evaluated for papain inactivation. [I] is the inhibitor concentration; 6-35; format: functional; procedure, shortened: as §1
[8] = molecular target: T1, Papain (Carica papaya); assay: Compound was evaluated for papain inactivation. [I] is the inhibitor concentration; 0.05-1.08; format: functional; procedure, shortened: as §1
[9] = molecular target: T1, Papain (Carica papaya); assay: Compound was evaluated for papain inactivation. [I] is the inhibitor concentration; 60-1000; format: functional; procedure, shortened: as §1
[10] = molecular target: T1, Papain (Carica papaya); assay: Compound was evaluated for papain inactivation. [I] is the inhibitor concentration; 2-30; format: functional; procedure, shortened: as §1
[11] = molecular target: T1, Papain (Carica papaya); assay: Compound was evaluated for papain inactivation. [I] is the inhibitor concentration; 0.87-10; format: functional; procedure, shortened: as §1
[12] = molecular target: T1, Papain (Carica papaya); assay: Compound was evaluated for papain inactivation. [I] is the inhibitor concentration; 1-8; format: functional; procedure, shortened: as §1

Structure (SMILES): COC(=O)/C=C/CNC(=O)c1ccccc1
- kinact/KI [1]: 0.05 M⁻¹ s⁻¹
- I [2]: 1.42 mM

Structure (SMILES): COC(=O)/C=C/CNC(=O)[C@@H](CCSC)NC(C)=O
- kinact/KI [1]: 2.06 M⁻¹ s⁻¹
- I [3]: 0.07 mM

Structure (SMILES): CC(=O)NC(Cc1ccccc1)C(=O)NC/C=C/C(=O)O (stereo unspecified)
- I [4]: 30 µM
- kinact/KI [1]: 5 M⁻¹ s⁻¹

Structure (SMILES): CC(=O)NC(Cc1ccccc1)C(=O)NC/C=C/C#N (stereo unspecified)
- kinact/KI [1]: 1.7 M⁻¹ s⁻¹
- I [5]: 60 µM

Structure (SMILES): CC(=O)NC(Cc1ccccc1)C(=O)NC/C=C/c1ccc([N+](=O)[O-])cc1 (stereo unspecified)
- I [6]: 80 µM

Structure (SMILES): COC(=O)/C=C/CNC(=O)C(Cc1ccccc1)NC(C)=O (stereo unspecified)
- I [7]: 6 µM
- kinact/KI [1]: 26.1 M⁻¹ s⁻¹

Structure (SMILES): COC(=O)/C=C/CNC(=O)[C@@H](CC(C)C)NC(C)=O
- I [8]: 0.056 mM
- kinact/KI [1]: 2.46 M⁻¹ s⁻¹

Structure (SMILES): CC(=O)NC(Cc1ccccc1)C(=O)NC/C=C/C(N)=O (stereo unspecified)
- kinact/KI [1]: 1.1 M⁻¹ s⁻¹
- I [9]: 60 µM

Structure (SMILES): CC(=O)NC(Cc1ccccc1)C(=O)NC/C=C/S(C)(=O)=O (stereo unspecified)
- kinact/KI [1]: 18.7 M⁻¹ s⁻¹
- I [10]: 2 µM

Structure (SMILES): COC(=O)/C=C/CNC(=O)CCc1ccccc1
- kinact/KI [1]: 0.23 M⁻¹ s⁻¹
- I [11]: 0.87 mM

Structure (SMILES): COC(=O)/C=C/CNC(=O)[C@H](Cc1ccccc1)NC(C)=O
- kinact/KI [1]: 0.25 M⁻¹ s⁻¹
- I [12]: 1 mM
